Measurements as given in the M2OR odorant receptor database.

Columns and labels:
Details in all cases: stereoisomer not certain
OR51D1 (Homo sapiens) = biological target: T1, OR51D1 (Homo sapiens) (UniProt Q8NGF3)
T1 sequence (whole entry): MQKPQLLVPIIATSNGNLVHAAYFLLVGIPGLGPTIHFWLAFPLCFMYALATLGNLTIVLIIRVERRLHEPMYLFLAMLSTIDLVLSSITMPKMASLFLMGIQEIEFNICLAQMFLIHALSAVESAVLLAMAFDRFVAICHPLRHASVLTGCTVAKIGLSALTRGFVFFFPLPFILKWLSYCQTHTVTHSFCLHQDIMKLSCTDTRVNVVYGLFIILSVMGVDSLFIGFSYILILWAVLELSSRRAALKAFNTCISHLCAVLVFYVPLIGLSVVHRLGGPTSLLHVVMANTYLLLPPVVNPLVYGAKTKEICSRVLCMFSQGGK
Procedure, shortened: (§1)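 Assay methods differ from source to source, frequently being transient luciferase assays in mammalian cell lines. For each receptor–molecule pair, the label responsive (active) applies when the original authors judged the measured signal statistically different from baseline, and non-responsive (inactive) applies otherwise.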

OR51E1 (Homo sapiens) [1] = biological target: T2, OR51E1 (Homo sapiens) (UniProt Q8TCB6)
T2 sequence (whole entry): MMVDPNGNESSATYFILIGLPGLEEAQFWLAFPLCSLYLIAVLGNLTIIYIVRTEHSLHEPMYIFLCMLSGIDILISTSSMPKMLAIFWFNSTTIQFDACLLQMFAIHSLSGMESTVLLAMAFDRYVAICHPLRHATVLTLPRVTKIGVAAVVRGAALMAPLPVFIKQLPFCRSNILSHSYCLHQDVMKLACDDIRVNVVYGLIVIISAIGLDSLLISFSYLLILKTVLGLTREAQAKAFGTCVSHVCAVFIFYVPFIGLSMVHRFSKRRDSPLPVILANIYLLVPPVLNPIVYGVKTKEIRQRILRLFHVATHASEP
Procedure, shortened: as §1

OR51E2 (Homo sapiens) = biological target: T3, OR51E2 (Homo sapiens) (UniProt Q9H255)
T3 sequence (whole entry): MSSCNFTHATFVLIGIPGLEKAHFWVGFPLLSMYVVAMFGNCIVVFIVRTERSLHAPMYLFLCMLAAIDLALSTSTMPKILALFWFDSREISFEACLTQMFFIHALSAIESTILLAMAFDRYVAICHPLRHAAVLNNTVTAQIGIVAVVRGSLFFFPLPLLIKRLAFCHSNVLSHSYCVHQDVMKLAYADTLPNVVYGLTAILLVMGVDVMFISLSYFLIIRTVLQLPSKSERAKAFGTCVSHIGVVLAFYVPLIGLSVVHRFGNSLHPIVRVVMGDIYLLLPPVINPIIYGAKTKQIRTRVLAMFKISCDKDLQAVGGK
Procedure, shortened: as §1

OR51F2 (Homo sapiens) = biological target: T4, OR51F2 (Homo sapiens) (UniProt Q8NH61)
T4 sequence (whole entry): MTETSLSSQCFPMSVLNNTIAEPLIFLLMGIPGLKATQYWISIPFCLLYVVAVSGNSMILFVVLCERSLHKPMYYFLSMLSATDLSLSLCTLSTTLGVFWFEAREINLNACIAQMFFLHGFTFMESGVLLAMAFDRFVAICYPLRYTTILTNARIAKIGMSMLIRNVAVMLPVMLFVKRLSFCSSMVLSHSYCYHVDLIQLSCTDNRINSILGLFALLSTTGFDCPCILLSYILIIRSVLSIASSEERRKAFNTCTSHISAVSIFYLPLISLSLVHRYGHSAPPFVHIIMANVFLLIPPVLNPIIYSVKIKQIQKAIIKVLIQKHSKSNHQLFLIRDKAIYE
Procedure, shortened: as §1

OR51G1 (Homo sapiens) = biological target: T5, OR51G1 (Homo sapiens) (UniProt Q8NGK1)
T5 sequence (whole entry): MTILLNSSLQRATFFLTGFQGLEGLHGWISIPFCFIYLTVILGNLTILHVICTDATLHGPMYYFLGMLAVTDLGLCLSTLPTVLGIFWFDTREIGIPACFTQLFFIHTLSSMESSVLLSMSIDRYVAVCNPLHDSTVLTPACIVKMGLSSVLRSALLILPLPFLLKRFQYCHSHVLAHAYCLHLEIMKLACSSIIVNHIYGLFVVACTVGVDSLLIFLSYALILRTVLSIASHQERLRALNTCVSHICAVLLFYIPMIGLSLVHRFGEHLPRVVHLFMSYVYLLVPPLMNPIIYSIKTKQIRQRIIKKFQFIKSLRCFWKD
Procedure, shortened: as §1

OR51G2 (Homo sapiens) = biological target: T6, OR51G2 (Homo sapiens) (UniProt Q8NGK0)
T6 sequence (whole entry): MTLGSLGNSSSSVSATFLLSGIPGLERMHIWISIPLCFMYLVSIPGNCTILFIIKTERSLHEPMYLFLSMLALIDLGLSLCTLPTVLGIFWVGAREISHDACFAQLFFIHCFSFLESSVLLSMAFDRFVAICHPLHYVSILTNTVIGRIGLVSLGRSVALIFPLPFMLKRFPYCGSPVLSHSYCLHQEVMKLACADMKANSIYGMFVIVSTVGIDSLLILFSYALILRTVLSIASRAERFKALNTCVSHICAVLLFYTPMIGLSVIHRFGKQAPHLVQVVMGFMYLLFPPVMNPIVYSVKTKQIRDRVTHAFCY
Procedure, shortened: as §1

OR51I1 (Homo sapiens) = biological target: T7, OR51I1 (Homo sapiens) (UniProt Q9H343)
T7 sequence (whole entry): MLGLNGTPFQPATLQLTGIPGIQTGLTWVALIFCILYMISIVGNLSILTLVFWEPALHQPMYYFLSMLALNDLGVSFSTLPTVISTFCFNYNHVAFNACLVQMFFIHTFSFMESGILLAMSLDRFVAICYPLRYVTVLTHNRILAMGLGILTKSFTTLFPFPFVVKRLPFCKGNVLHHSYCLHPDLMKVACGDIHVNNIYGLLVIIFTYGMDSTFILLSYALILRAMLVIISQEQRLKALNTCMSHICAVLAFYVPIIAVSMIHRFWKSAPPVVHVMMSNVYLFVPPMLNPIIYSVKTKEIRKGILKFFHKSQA
Procedure, shortened: as §1

OR51I2 (Homo sapiens) = biological target: T8, OR51I2 (Homo sapiens) (UniProt Q9H344)
T8 sequence (whole entry): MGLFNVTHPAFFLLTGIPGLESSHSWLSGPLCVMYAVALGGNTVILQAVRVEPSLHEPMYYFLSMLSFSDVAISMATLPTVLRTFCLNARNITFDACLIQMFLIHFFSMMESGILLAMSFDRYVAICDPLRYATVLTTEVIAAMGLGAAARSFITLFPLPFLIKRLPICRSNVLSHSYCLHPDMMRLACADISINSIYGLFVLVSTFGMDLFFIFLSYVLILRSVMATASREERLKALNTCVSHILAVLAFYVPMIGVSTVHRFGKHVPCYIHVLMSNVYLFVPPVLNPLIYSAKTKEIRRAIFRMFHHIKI
Procedure, shortened: as §1

OR51J1 (Homo sapiens) = biological target: T9, OR51J1 (Homo sapiens) (UniProt Q9H342)
T9 sequence (whole entry): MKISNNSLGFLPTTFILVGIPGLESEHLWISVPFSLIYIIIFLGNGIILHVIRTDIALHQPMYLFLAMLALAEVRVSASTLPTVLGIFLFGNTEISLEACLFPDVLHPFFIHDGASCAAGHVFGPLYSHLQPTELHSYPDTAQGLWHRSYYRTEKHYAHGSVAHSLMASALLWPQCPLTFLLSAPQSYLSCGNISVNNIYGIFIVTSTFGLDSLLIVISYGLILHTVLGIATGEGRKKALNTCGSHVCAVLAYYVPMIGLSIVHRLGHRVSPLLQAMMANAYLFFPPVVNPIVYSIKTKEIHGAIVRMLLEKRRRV
Procedure, shortened: as §1

OR51L1 (Homo sapiens) = biological target: T10, OR51L1 (Homo sapiens) (UniProt Q8NGJ5)
T10 sequence (whole entry): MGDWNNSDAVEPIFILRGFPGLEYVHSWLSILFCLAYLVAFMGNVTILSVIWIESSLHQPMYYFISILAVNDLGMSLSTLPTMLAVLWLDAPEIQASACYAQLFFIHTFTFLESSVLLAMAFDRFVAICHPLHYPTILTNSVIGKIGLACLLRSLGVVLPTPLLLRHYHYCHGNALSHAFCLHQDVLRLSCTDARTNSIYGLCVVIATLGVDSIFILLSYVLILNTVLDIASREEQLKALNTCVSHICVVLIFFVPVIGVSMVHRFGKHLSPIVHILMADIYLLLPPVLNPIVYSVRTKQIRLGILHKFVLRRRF
Procedure, shortened: as §1

OR51M1 (Homo sapiens) = biological target: T11, OR51M1 (Homo sapiens) (UniProt Q9H341)
T11 sequence (whole entry): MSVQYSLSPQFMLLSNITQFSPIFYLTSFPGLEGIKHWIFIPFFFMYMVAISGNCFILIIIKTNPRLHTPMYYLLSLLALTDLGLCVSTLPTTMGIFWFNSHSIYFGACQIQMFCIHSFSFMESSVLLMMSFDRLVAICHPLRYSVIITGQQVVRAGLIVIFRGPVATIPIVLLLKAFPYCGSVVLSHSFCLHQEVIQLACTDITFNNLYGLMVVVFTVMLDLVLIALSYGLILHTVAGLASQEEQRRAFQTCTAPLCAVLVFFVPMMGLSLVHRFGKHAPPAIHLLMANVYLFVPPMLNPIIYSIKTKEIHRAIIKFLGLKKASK
Procedure, shortened: as §1

OR51Q1 (Homo sapiens) = biological target: T12, OR51Q1 (Homo sapiens) (UniProt Q8NH59)
T12 sequence (whole entry): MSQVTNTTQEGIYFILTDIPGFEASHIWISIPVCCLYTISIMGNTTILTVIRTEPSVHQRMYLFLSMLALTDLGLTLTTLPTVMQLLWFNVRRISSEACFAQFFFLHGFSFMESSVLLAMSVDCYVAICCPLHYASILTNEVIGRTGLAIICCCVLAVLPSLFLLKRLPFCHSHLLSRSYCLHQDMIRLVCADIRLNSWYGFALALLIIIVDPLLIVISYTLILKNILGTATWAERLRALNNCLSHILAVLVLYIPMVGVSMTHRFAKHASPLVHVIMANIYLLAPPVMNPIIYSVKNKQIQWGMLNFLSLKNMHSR
Procedure, shortened: as §1

OR51S1 (Homo sapiens) = biological target: T13, OR51S1 (Homo sapiens) (UniProt Q8NGJ8)
T13 sequence (whole entry): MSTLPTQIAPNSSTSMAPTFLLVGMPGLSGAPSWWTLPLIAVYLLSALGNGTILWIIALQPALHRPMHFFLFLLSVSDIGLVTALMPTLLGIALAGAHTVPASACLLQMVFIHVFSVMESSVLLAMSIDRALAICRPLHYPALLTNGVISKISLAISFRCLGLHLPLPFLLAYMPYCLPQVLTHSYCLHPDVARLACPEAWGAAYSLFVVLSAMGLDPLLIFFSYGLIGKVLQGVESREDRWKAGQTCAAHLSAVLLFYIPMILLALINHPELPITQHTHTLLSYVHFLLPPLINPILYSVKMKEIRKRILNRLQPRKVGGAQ
Procedure, shortened: as §1

OR51V1 (Homo sapiens) = biological target: T14, OR51V1 (Homo sapiens) (UniProt Q9H2C8)
T14 sequence (whole entry): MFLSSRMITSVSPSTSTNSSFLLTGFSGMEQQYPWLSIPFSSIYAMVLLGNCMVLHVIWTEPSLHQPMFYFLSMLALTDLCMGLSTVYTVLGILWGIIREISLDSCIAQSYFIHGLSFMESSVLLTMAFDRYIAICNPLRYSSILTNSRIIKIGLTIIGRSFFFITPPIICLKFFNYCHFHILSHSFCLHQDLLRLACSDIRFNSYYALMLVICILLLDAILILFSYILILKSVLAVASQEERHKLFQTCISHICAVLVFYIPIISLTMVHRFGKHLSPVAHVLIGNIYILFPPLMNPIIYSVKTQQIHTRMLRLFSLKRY
Procedure, shortened: as §1

OR52A1 (Homo sapiens) = biological target: T15, OR52A1 (Homo sapiens) (UniProt Q9UKL2)
T15 sequence (whole entry): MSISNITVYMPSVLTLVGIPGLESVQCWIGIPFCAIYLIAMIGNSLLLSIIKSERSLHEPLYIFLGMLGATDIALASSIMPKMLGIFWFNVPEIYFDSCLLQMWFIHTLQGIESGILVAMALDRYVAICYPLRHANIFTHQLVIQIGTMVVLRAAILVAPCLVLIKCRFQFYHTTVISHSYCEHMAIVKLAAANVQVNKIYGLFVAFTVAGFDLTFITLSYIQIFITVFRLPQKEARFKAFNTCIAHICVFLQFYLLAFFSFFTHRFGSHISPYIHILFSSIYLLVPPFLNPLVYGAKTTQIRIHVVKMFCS
Procedure, shortened: as §1

OR51E1 (Homo sapiens) [2] = biological target: T16, OR51E1 (Homo sapiens) (UniProt Q8TCB6); remark: listed apart in the source
T16 sequence (whole entry): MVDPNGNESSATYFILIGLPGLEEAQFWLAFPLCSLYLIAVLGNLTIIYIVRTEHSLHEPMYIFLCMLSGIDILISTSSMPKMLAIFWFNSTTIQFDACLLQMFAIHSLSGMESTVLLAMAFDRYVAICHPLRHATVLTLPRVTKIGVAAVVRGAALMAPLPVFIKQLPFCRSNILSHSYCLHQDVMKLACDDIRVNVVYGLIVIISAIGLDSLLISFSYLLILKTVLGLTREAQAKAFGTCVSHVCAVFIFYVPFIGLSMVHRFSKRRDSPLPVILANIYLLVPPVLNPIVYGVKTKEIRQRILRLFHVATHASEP
Procedure, shortened: as §1

Measured: odorant receptor agonist call

Cc1cnc(C)c(C)n1
not listed: OR51E1 (Homo sapiens) [2]
inactive: all other assays above

CCC(C)CC(=O)O (centres undefined)
active: OR51E1 (Homo sapiens) [2]

C=C(C)C1CCC(C)C(=O)C1 (centres undefined)
inactive: OR51E1 (Homo sapiens) [2] | OR51E2 (Homo sapiens) | OR51L1 (Homo sapiens)
